In ChEMBL document CHEMBL3632508, “Discovery of α-mangostin as a novel competitive inhibitor against mutant isocitrate dehydrogenase-1” (Bioorg Med Chem Lett, 2015):
Each block holds one molecule with its values, some of them ahead of it. Calls of active or inactive are those of the source. No cut-off for these calls is given here.

Experiments:
[1] = system: Isocitrate dehydrogenase [NADP] cytoplasmic (Homo sapiens), O75874 [R132H]; test: Inhibition of IDH1-R132H mutant in human MCF10A cells assessed as decrease in histone H3 trimethylated lysine level (H3K36me3) at 5 uM incubated for 30 mins by Western blotting method; format: cell-based; details: MCF-10A
Summary of the method: (§1)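 Isogenic IDH1 (+/R132H) MCF10A cells, compared with IDH1 (+/+) cells, given 5 μM compound; lysed in SDS buffer, protein by BCA, SDS-PAGE, PVDF transfer; probed overnight at 4 °C with H3K4me3, H3K9me3, H3K27me3, H3K36me3 or H3K79me3 antibodies, total H3 as reference; HRP secondary, ECL detection.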

[2] = system: Isocitrate dehydrogenase [NADP] cytoplasmic (Homo sapiens), O75874 [R132H]; test: Inhibition of IDH1-R132H mutant in human MCF10A cells assessed as decrease in 5-methylcytosine level at 5 uM incubated for 24 hrs by DAPI staining based fluorescence microscopy; format: cell-based; details: MCF-10A
Summary of the method: (§2)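 Isogenic IDH1 (+/+) and (+/R132H) MCF10A cells on coverslips (5 × 10⁴ per well), 16 h at 37 °C, then 5 μM compound for 24 h; fixed in 4% paraformaldehyde, blocked, stained overnight with anti-5mC, 5hmC or 5fC antibodies; FITC secondary with DAPI, imaged by fluorescence microscopy.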

[3] = system: Isocitrate dehydrogenase [NADP] cytoplasmic (Homo sapiens), O75874 [R132H]; test: Inhibition of IDH1-R132H mutant in human MCF10A cells assessed as decrease in histone H3 trimethylated lysine level (H3K27me3) at 5 uM incubated for 30 mins by Western blotting method; format: cell-based; details: MCF-10A; summary of the method: as §1
[4] = system: Isocitrate dehydrogenase [NADP] cytoplasmic (Homo sapiens), O75874 [R132H]; test: Inhibition of IDH1-R132H mutant in human MCF10A cells assessed as decrease in histone H3 trimethylated lysine level (H3K4me3) at 5 uM incubated for 30 mins by Western blotting method; format: cell-based; details: MCF-10A; summary of the method: as §1
[5] = target: Isocitrate dehydrogenase [NADP] cytoplasmic (Homo sapiens, UniProt O75874, R132H); test: Competitive inhibition of IDH1-R132H mutant (unknown origin) using a-ketoglutarate and NADPH as substrate by steady state kinetic analysis
Summary of the method: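 IDH1-R132H in buffer of 150 mM NaCl, 20 mM Tris–Cl pH 7.5, 10 mM MnCl₂, 150 μM β-NADPH, 0.03% (w/v) BSA; α-ketoglutarate varied to reach maximal activity; steady-state kinetic parameters fitted with an enzyme kinetics module.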

[6] = system: Isocitrate dehydrogenase [NADP] cytoplasmic (Homo sapiens), O75874 [R132H]; test: Inhibition of IDH1-R132H mutant in human MCF10A cells assessed as increase in 5-fC level at 5 uM incubated for 24 hrs by DAPI staining based fluorescence microscopy; format: cell-based; details: MCF-10A; summary of the method: as §2
[7] = system: Isocitrate dehydrogenase [NADP] cytoplasmic (Homo sapiens), O75874 [R132H]; test: Inhibition of IDH1-R132H mutant in human MCF10A cells assessed as decrease in histone H3 trimethylated lysine level (H3K9me3) at 5 uM incubated for 30 mins by Western blotting method; format: cell-based; details: MCF-10A; summary of the method: as §1
[8] = Cytotoxicity against IDH1 expressing human MCF10A cells assessed as cell viability at 5 uM after 24 hrs by hemacytometer counting method; format: cell-based; details: mcf-10a
Summary of the method: (§3)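 Isogenic CRISPR-made IDH1 (+/+) and IDH1 (+/R132H) MCF10A cells seeded at 5.0 × 10⁴ per well, exposed to 5 μM compound, harvested at indicated times (24 h), viable cells counted by hemacytometer; mean ± standard deviation, Student t-test, n = 6.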

[9] = system: Isocitrate dehydrogenase [NADP] cytoplasmic (Homo sapiens), O75874 [R132H]; test: Inhibition of IDH1-R132H mutant in human MCF10A cells assessed as decrease in histone H3 trimethylated lysine level (H3K79me3) at 5 uM incubated for 30 mins by Western blotting method; format: cell-based; details: MCF-10A; summary of the method: as §1
[10] = Cytotoxicity against IDH1-R132H mutant expressing human MCF10A cells assessed as cell viability at 5 uM after 24 hrs by hemacytometer counting method; format: cell-based; details: mcf-10a; summary of the method: as §3
[11] = system: Isocitrate dehydrogenase [NADP] cytoplasmic (Homo sapiens), O75874 [R132H]; test: Inhibition of IDH1-R132H mutant in human MCF10A cells assessed as increase in 5-hmC level at 5 uM incubated for 24 hrs by DAPI staining based fluorescence microscopy; format: cell-based; details: MCF-10A; summary of the method: as §2

Sequence of Isocitrate dehydrogenase [NADP] cytoplasmic (O75874 2-414 R132H limits assumed): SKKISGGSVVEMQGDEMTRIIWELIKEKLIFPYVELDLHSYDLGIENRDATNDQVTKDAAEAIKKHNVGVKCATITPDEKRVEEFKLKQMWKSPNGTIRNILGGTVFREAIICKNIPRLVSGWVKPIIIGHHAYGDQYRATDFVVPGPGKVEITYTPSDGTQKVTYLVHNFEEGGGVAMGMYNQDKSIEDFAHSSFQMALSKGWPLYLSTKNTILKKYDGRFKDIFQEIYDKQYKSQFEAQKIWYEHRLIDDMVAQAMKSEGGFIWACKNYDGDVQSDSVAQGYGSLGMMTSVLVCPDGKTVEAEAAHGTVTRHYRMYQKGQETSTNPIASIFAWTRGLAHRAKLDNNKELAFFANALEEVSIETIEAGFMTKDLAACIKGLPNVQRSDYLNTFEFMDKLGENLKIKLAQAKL
Sequence of Isocitrate dehydrogenase [NADP] cytoplasmic (Homo sapiens), O75874 [R132H] (O75874 whole entry R132H): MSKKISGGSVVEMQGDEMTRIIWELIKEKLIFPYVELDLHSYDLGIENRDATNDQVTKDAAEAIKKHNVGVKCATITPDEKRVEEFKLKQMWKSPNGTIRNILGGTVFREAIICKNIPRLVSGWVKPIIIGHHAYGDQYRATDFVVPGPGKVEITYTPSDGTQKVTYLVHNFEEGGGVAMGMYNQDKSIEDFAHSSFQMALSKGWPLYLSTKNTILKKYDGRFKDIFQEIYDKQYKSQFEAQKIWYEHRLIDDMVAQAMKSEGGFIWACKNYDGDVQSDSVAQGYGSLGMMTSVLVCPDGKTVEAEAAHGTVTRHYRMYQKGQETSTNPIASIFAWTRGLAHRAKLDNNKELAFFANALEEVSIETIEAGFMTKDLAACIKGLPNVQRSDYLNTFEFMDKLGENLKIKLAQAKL

Ki [5]: Not Active
SMILES: CCN(CC)C(=O)Oc1cc2oc3cc(O)c(CC=C(C)C)c(O)c3c(=O)c2c(CC=C(C)C)c1OC

Ki [5]: Not Active
SMILES: CCN(CC)C(=O)Oc1cc2oc3cc(O)c(OC)c(CC=C(C)C)c3c(=O)c2c(O)c1CC=C(C)C

Ki [5]: Not Active
SMILES: C=CCOc1cc2oc3cc(O)c(OC)c(CC=C(C)C)c3c(=O)c2c(O)c1CC=C(C)C

Further lines, the molecule ahead of its results:

SMILES: COc1c(O)cc2oc3cc(O)c(CC=C(C)C)c(O)c3c(=O)c2c1CC=C(C)C [MANGOSTIN]
inhibition [1]: Active | inhibition [2]: Active | inhibition [3]: Active | inhibition [4]: Active | Ki ([5]; read-out: Ki): 2.85 µM | inhibition [6]: Active | inhibition [7]: Active | Activity [8]: Non-toxic | inhibition [9]: Active | Activity [10]: Non-toxic | inhibition [11]: Active

SMILES: C=CCOc1cc2oc3cc(O)c(CC=C(C)C)c(O)c3c(=O)c2c(CC=C(C)C)c1OC
Ki ([5]; read-out: Ki): 17.4 µM

SMILES: CC(C)=CCc1c(O)cc2oc3cc(O)c(O)c(CC=C(C)C)c3c(=O)c2c1O
Ki ([5]; read-out: Ki): 3.17 µM
